Reference: PubChem BioAssay AID493104 (Broad Institute, 2011)

Each compound was assayed on Vibrio harveyi BB721 quorum sensing luminescence, 9 h (assay: inhibitors of constitutive quorum-sensing luminescence in V. harveyi, dose response, counter-screen for AI-2 quorum sensing inhibitor project, strain BB721 constitutive-on, dry powder (AID 493104)).
In short: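 Test system – V. harveyi BB721, constitutive-on quorum sensing strain · Amount – starting cell density OD600 0.0005 · Buffer or medium – AB medium · Timing – 9 h exposure, 30 °C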

Compound | AC50
COc1cc(NC(=O)CN2C(=O)NC(c3ccccc3)(c3ccccc3)C2=O)cc(OC)c1 | 0.919 µM
CCc1ccc(S(=O)(=O)Nc2ccc(Br)cn2)cc1 | 11.9 µM
C=Cn1c(C(=O)O)ccc1-c1ccc(CC)cc1 | 13.8 µM
Cc1cccc(NS(=O)(=O)c2ccc(Oc3ccccc3)cc2)n1 | 12.4 µM
O=C1C=C/C(=C/Br)O1 | 6.43 µM
